Experimental data published in ChEMBL document CHEMBL1149252, “Synthesis and structure-activity relationships of 4-alkynyloxy phenyl sulfanyl, sulfinyl, and sulfonyl alkyl hydroxamates as tumor necrosis factor-alpha converting enzyme and matrix metalloproteinase inhibitors” (J Med Chem, 2004).
Calls of active or inactive are those of the source. No cut-off for these calls is given here.

Key:
[1] = target: T1, Interstitial collagenase (Homo sapiens, UniProt P03956); assay: Inhibition of MMP1 at 10 uM
Outline: (§1)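 Cell-free assay on isolated enzyme (MMP-1, MMP-9, MMP-13 or TACE). Percent inhibition was read at a single 10 μM inhibitor concentration, with samples run in triplicate and the mean reported. Full dose-response curves were generated only where inhibition at 10 μM reached 60%.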

[2] = system: Mus musculus; assay: Inhibition of LPS-stimulated TNFalpha production in mouse model at 100 mg/kg, po at 12 hrs; assay type: functional
[3] = system: THP-1; assay: Inhibition of LPS-stimulated TNFalpha production in human THP1 cells at 3 uM by ELISA; assay type: functional
[4] = target: T2, Collagenase 3 (Homo sapiens, UniProt P45452); assay: Inhibition of MMP13 at 10 uM; outline: as §1
[5] = system: Mus musculus; assay: Inhibition of LPS-stimulated TNFalpha production in mouse model at 10 mg/kg, po; assay type: functional, organism-based; set-up: dose 10 mg/kg
Outline: (§2)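 Mice received the compound orally. LPS was injected 30 min after dosing. Blood was drawn 1 h after LPS, and serum TNF-α was measured by ELISA. Results are expressed as % inhibition of LPS-induced TNF-α.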

[6] = system: Mus musculus; assay: Inhibition of LPS-stimulated TNFalpha production in mouse model at 100 mg/kg, po at 1 hrs; assay type: functional; outline: as §2
[7] = target: T3, Matrix metalloproteinase-9 (Homo sapiens, UniProt P14780); assay: Inhibition of MMP9 at 10 uM; outline: as §1
[8] = target: T2, Collagenase 3
[9] = target: T1, Interstitial collagenase
[10] = target: T3, Matrix metalloproteinase-9
[11] = target: T4, Disintegrin and metalloproteinase domain-containing protein 17 (Homo sapiens, UniProt P78536)
[12] = target: T4, Disintegrin and metalloproteinase domain-containing protein 17; assay: Inhibition of TACE at 10 uM; outline: as §1
[13] = system: Mus musculus; assay: Inhibition of LPS-stimulated TNFalpha production in mouse model at 10 mg/kg, po at 12 hrs; assay type: functional, organism-based; set-up: dose 10 mg/kg
[14] = system: Mus musculus; assay: Inhibition of LPS-stimulated TNFalpha production in mouse model at 10 mg/kg, po at 1 hrs; assay type: functional; outline: as §2

T1 sequence (P03956 whole entry): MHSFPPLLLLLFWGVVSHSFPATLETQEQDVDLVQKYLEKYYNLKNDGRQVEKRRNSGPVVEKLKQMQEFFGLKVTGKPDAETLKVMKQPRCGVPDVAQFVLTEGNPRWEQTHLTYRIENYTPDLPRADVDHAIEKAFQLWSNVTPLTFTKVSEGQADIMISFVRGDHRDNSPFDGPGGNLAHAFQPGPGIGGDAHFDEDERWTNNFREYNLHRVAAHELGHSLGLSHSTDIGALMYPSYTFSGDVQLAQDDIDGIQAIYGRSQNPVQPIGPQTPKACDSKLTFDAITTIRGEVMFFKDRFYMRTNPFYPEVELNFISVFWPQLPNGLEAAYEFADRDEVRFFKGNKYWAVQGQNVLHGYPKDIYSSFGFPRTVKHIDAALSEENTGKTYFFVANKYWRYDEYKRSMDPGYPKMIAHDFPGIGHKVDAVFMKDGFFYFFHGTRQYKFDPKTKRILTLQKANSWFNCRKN
T3 sequence (P14780 whole entry): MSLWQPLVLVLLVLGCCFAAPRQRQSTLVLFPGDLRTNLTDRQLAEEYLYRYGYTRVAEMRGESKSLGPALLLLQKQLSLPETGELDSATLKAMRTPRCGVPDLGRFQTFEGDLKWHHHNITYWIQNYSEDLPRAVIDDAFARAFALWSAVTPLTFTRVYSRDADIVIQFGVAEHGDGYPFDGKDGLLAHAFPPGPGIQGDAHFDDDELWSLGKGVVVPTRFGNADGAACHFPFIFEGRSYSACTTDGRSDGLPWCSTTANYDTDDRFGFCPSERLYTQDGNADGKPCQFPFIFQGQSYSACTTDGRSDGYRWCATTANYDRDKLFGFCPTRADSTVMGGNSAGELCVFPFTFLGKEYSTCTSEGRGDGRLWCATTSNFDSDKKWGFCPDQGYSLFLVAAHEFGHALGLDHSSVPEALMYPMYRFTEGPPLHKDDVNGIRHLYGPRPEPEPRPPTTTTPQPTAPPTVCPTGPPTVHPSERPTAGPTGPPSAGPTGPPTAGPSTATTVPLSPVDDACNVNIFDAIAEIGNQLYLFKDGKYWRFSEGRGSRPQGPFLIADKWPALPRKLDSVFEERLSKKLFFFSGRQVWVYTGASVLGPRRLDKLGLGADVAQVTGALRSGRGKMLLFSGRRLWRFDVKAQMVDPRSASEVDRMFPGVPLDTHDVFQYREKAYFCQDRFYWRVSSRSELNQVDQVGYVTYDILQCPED
T4 sequence (P78536 whole entry, the tested form may be a part): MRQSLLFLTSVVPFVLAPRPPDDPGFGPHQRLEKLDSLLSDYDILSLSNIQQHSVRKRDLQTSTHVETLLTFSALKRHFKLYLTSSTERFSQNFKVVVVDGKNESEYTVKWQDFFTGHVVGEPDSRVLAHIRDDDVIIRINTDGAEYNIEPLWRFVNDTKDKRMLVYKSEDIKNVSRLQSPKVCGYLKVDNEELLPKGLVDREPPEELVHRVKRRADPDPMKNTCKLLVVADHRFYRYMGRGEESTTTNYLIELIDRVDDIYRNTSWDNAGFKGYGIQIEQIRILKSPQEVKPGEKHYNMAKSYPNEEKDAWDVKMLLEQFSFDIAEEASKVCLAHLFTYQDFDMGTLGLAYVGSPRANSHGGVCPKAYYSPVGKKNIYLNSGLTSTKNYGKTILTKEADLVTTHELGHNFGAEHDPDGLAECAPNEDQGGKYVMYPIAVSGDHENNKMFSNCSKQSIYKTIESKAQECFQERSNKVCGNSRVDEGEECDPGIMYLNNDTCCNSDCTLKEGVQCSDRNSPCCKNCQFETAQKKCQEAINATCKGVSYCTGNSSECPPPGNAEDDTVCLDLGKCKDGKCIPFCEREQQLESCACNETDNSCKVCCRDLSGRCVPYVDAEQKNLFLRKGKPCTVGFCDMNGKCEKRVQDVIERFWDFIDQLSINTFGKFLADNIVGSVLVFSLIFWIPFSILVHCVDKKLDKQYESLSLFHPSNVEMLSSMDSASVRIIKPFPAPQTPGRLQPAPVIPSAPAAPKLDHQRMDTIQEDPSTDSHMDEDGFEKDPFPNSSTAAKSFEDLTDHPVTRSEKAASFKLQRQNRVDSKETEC

IC50 [8] | IC50 [9] | IC50 [10] | IC50 [11] | SMILES | inhibition at 3 µM [3] | further results
> 10000 nM | > 10000 nM | > 10000 nM | – | CC#CCOc1ccc(S(=O)(=O)C(C(=O)NO)C2CCNCC2)cc1 (configuration not stated) | – | –
> 10000 nM | > 10000 nM | > 10000 nM | – | CC#CCOc1ccc(S(=O)(=O)C(C(=O)NO)C2CCOCC2)cc1 (configuration not stated) | – | –
107 nM | 5140 nM | 1260 nM | – | CC#CCOc1ccc(S(=O)(=O)C(C(=O)NO)C(C)C)cc1 (configuration not stated) | – | –
900 nM | 3000 nM | 1500 nM | 4 nM | CC#CCOc1ccc([S@@+]([O-])[C@@H](CCCCCC)C(=O)NO)cc1 | 67% | –
> 10000 nM | > 10000 nM | > 10000 nM | 74 nM | CC#CCOc1ccc([S@@](=O)[C@H](C(=O)NO)c2ccccc2)cc1 | 4% | –
500 nM | > 10000 nM | 2500 nM | 75 nM | CC#CCOc1ccc(S(=O)(=O)C(CCCCCC)C(=O)NO)cc1 (configuration not stated) | 6% | –
> 10000 nM | > 10000 nM | > 10000 nM | – | CC#CCOc1ccc(SC(C(=O)NO)C(C)C)cc1 (configuration not stated) | 13% | –
150 nM | 3200 nM | 1000 nM | 12 nM | CC#CCOc1ccc([S@+]([O-])[C@H](CCCCCC)C(=O)NO)cc1 | 35% | –
> 10000 nM | > 10000 nM | > 10000 nM | – | CC#CCOc1ccc(SC(C(=O)NO)c2ccc(OC)cc2)cc1 (configuration not stated) | 3% | –
> 10000 nM | > 10000 nM | > 10000 nM | – | CC#CCOc1ccc(SC(C(=O)NO)c2ccccc2)cc1 (configuration not stated) | 14% | –
– | > 10000 nM | – | – | CC#CCOc1ccc(SC(CCCCCC)C(=O)NO)cc1 (configuration not stated) | 5% | –
> 10000 nM | > 10000 nM | > 10000 nM | – | CC#CCOc1ccc([S+]([O-])C(C(=O)NO)c2ccccc2)cc1 (single isomer, unassigned) | 74% | –
> 10000 nM | > 10000 nM | > 10000 nM | 17 nM | CC#CCOc1ccc([S+]([O-])C(C(=O)NO)c2ccc(OC)cc2)cc1 (single isomer, unassigned) | – | –
– | > 10000 nM | > 10000 nM | – | CC#CCOc1ccc(S(=O)(=O)C(C(=O)NO)C2CCCCC2)cc1 (configuration not stated) | – | –
2000 nM | > 10000 nM | 3000 nM | – | CC#CCOc1ccc(SC(C(=O)NO)C2CCCCC2)cc1 (configuration not stated) | 5% | –

The remaining lines, values behind:

SMILES | IC50 [8] | IC50 [9] | IC50 [10] | IC50 [11] | inhibition at 3 µM [3] | further results
CC#CCOc1ccc(S(=O)(=O)C2(C(=O)NO)CCN(Cc3ccc(Cl)cc3)CC2)cc1 | – | – | – | – | 66% | inhibition [1]: 52%; inhibition in vivo at 100 mg/kg [2]: 23%; inhibition [4]: 56%; Activity [5]: inactive; inhibition in vivo at 100 mg/kg [6]: 61%; inhibition [7]: 52%
CCCCCCC(Sc1ccc(OC)cc1)C(=O)NO (configuration not stated) | – | – | – | – | – | inhibition [1]: 9%; inhibition [4]: 55%; inhibition [7]: 67%
CC#CCOc1ccc([S@@](=O)[C@H](C(=O)NO)c2ccc(OC)cc2)cc1 | > 10000 nM | > 10000 nM | > 10000 nM | 48 nM | 12% | –
CC#CCOc1ccc(S(=O)(=O)C2(C(=O)NO)CCN(CC)CC2)cc1 | – | – | – | 80 nM | 35% | inhibition [1]: 44%; inhibition [7]: 31%
COc1ccc(S(=O)(=O)C2(C(=O)NO)CCN(Cc3ccc(Br)cc3)CC2)cc1 | – | – | – | – | 0% | –
CC#CCOc1ccc(S(=O)(=O)C2(C(=O)NO)CCN(Cc3ccc(OC)cc3)CC2)cc1 | – | – | – | – | – | inhibition in vivo at 100 mg/kg [2]: 24%; Activity [5]: inactive; inhibition in vivo at 100 mg/kg [6]: 91%
CC#CCOc1ccc(S(=O)(=O)C(C(=O)NO)C2CC[S+]([O-])CC2)cc1 (configuration not stated) | > 10000 nM | > 10000 nM | > 10000 nM | 39 nM | 14% | –
CCCCOc1ccc(S(=O)(=O)C2(C(=O)NO)CCN(Cc3ccc(Br)cc3)CC2)cc1 | 5 nM | 3960 nM | 10 nM | 72 nM | 6% | –
CC#CCOc1ccc(S(=O)(=O)C(C(=O)NO)c2ccccc2)cc1 (configuration not stated) | 68 nM | 4570 nM | 124 nM | 94 nM | 68% | –
CC#CCOc1ccc(SC2(C(=O)NO)CCN(C(=O)OC(C)(C)C)CC2)cc1 | – | – | – | – | 0% | inhibition [1]: 24%; inhibition [12]: 38%; inhibition [7]: 25%
C#CCOc1ccc(S(=O)(=O)C2(C(=O)NO)CCN(Cc3ccccc3)CC2)cc1 | 7 nM | 96 nM | 18 nM | 69 nM | 0% | –
CC#CCOc1ccc(S(=O)(=O)N2CCSC(C)(C)[C@@H]2C(=O)NO)cc1 | – | – | – | – | – | Activity [13]: inactive; inhibition in vivo at 10 mg/kg [14]: 80%
C#CCOc1ccc(S(=O)(=O)C2(C(=O)NO)CCN(Cc3ccc(Br)cc3)CC2)cc1 | 3 nM | – | 6 nM | – | 7% | –
CC#CCOc1ccc(S(=O)(=O)C(C(=O)NO)C2CCN(C(=O)C3CC3)CC2)cc1 (configuration not stated) | > 10000 nM | > 10000 nM | > 10000 nM | 54 nM | 71% | –
CC#CCOc1ccc(S(=O)(=O)C2(C(=O)NO)CCN(Cc3ccc(Br)cc3)CC2)cc1 | – | 3370 nM | – | – | – | –
CC#CCOc1ccc(S(=O)(=O)C(C(=O)NO)C2CCN(C(=O)c3ccccc3)CC2)cc1 (configuration not stated) | > 10000 nM | > 10000 nM | > 10000 nM | 233 nM | 28% | –
CCC#CCOc1ccc(S(=O)(=O)C2(C(=O)NO)CCN(Cc3ccc(Br)cc3)CC2)cc1 | – | – | – | – | 0% | inhibition [1]: 51%; inhibition [4]: 40%; inhibition [7]: 41%
CC#CCOc1ccc(S(=O)(=O)C(C(=O)NO)C2CCSCC2)cc1 (configuration not stated) | > 10000 nM | > 10000 nM | > 10000 nM | 113 nM | 15% | –
CC#CCOc1ccc(S(=O)(=O)C(C(=O)NO)C2CCN(C(C)=O)CC2)cc1 (configuration not stated) | > 10000 nM | > 10000 nM | > 10000 nM | 119 nM | 31% | –
CCCCCC#CCOc1ccc(S(=O)(=O)C2(C(=O)NO)CCN(Cc3ccc(Br)cc3)CC2)cc1 | – | – | – | – | 0% | inhibition [1]: 33%; inhibition [4]: 60%; inhibition [7]: 59%
CC#CCOc1ccc(S(=O)(=O)C2(C(=O)NO)CCN(Cc3ccccc3)CC2)cc1 | – | 2640 nM | – | – | – | –
CC#CCOc1ccc(S(=O)(=O)C(C(=O)NO)c2ccc(OC)cc2)cc1 (configuration not stated) | 3690 nM | > 10000 nM | > 10000 nM | 201 nM | – | –
CCCCCC[C@@H](C(=O)NO)[S@+]([O-])c1ccc(OC)cc1 (relative stereo) | 72 nM | 1150 nM | 186 nM | 30 nM | – | –
O=C(NO)C1(S(=O)(=O)c2ccc(OCC#CCN3CCOCC3)cc2)CCN(Cc2ccc(Br)cc2)CC1 | – | – | – | – | 0% | inhibition [1]: 16%; inhibition [4]: 63%; inhibition [7]: 20%
CC#CCOc1ccc([S@@+]([O-])[C@H](C(=O)NO)C(C)C)cc1 | – | 6480 nM | 399 nM | – | – | –
CCCCCC[C@@H](C(=O)NO)[S@@+]([O-])c1ccc(OC)cc1 (relative stereo) | 18 nM | 1510 nM | 148 nM | 375 nM | – | –
CC#CCOc1ccc(SC2(C(=O)OCC)CCN(C(=O)OC(C)(C)C)CC2)cc1 | – | – | – | – | 0% | inhibition [1]: 26%; inhibition [4]: 32%; inhibition [12]: 67%; inhibition [7]: 21%
